Rtt109 Vps75 – inhibitors of Candida albicans Rtt109/Vps75 histone acetyltransferase; Q5AAJ8; purified Rtt109/Vps75, ThioGlo CoA-SH fluorescence, 4 h; inhibition, % at 34.9 µM; hit rate 0.16% among 330,000;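 active = inhibition of at least 50% in every replicate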
HNF4A DNA FP – change in binding of human HNF4 alpha to DNA; P41235; HNF4a-FITC DNA binding, fluorescence polarization, 1 h; activity change, % at 10 µM; hit rate 0.3% among 360,000; AID 1224865; in the data active = activity change above about 30%, passing the limit was not always enough
Target sequence (P41235 whole entry, looked up): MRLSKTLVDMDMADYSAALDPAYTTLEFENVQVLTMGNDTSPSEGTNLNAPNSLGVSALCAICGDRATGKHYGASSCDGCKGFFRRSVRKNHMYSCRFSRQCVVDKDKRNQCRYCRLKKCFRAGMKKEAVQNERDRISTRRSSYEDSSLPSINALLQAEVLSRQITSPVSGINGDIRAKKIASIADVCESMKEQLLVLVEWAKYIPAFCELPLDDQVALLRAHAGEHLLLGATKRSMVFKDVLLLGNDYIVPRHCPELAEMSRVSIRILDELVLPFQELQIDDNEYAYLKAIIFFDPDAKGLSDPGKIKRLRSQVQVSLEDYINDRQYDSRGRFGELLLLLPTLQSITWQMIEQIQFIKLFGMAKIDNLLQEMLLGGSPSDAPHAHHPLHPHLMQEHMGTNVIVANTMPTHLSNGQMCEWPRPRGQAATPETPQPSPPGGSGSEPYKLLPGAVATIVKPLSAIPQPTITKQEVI
CSN inh – blocks human CSN-mediated cullin deneddylation | AID 651999 | hit rate 0.38% among 360,000 | Q92905 | Purified CSN, SCF-Nedd8-OG deneddylation, fluorescence polarization | inhibition, % at 12.5 µM;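 active = pattern-corrected inhibition above about 35%, with an unprinted fluorescence ratio check between 0.5 and 1.5, limit read from the data, passing the limit was not always enough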
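Assay system: purified human Csn5 enzyme expressed in HEK293T cells; Input: 0.24 nM Csn5 enzyme, final concentration; Reagent: 10 nM SCFSkp2-Nedd8OG; Compound dosing: 12.5 µM single point; Times: reaction 90 min, room temperature; Technique: fluorescence polarization readout.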
TPT1 inh – inhibitors of Candida albicans tRNA 2'-phosphotransferase TPT1 | recombinant caTPT1, FP RNA substrate dephosphorylation | hit rate 0.81% among 300,000 | inhibition, % at 5 µM | AID 1962;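 active = inhibition above the mean of all tested compounds plus 3 SD, set per screening campaign, cut at about 24% in these data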
TPT1 inh confirm – TPT1 (C. albicans) inhibition, confirmation. shares compounds with TPT1 inh. hit rate 74% among 2,400. recombinant caTPT1, fluorescence polarization, RNase T1 coupled. inhibition, % at 5 µM. AID 2149;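 active = inhibition above the primary screen limit, the mean inhibition of all tested compounds plus 3 SD, cut at about 25% in these data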
RNase T1 counter – counter-screen for TPT1 inhibitors: inhibitors of Aspergillus oryzae RNase T1 | shares compounds with TPT1 inh | RNase T1 cleavage, fluorescence polarization, 1536-well | inhibition, % at 5 µM | hit rate 83% among 2,400;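 active = inhibition above the solvent-only control well mean plus 3 SD, limit set per screening run, cut at about 23% in these data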;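 note: inhibitors block cleavage so intact labeled substrate keeps polarization high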
Target sequence (P00651 whole entry, looked up): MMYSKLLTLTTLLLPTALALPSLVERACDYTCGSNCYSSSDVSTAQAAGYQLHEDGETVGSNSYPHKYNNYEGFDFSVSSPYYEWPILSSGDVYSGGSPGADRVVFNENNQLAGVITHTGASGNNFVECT
A number is an active result; . = inactive; ? = inconclusive; / = no result shown. Rows were chosen to be rich in hits. Some 1.2% of all compounds tested hit in one or more screens of this group.

SMILES	Rtt109 Vps75	HNF4A DNA FP	CSN inh	TPT1 inh	TPT1 inh confirm	RNase T1 counter
Cc1ccc(S(=O)(=O)Nc2ccccc2-c2ccccc2NS(=O)(=O)c2ccc(C)cc2)cc1	.	.	.	.	/	/
COc1cccc(/C=C2\Oc3ccc(O)cc3C2=O)c1O	.	.	.	49	71	79
O=C(CCCN1C(=O)/C(=C\c2ccco2)SC1=S)Nc1ccc2ccccc2c1	.	.	.	.	/	/
O=C(NN1C(=O)/C(=C/c2cccc(O)c2)SC1=S)c1ccccc1O	.	.	.	.	/	/
CCN(CC)S(=O)(=O)c1cccc(C(=O)N/N=C/c2ccc(O)c(O)c2O)c1	?	.	.	.	/	/
COc1cccc(NC(=O)CN(C)CC(=O)NC(C)c2ccccc2)c1 (centres undefined)	.	.	.	.	/	/
COc1ccc(CN2C(=O)c3ccccc3C(/C=N\OCc3ccc(F)cc3)C2=O)cc1 (centres undefined)	.	.	.	.	/	/
CC(C=CC(O)=C1C(=O)CNC1=O)=C[C@@H](C)C1OC2(C)OC(C(=O)C3O[C@@]32C)C1C (some centres undefined)	/	.	.	/	/	/
OCCCNc1ncnc2sc3c(c12)CCN(Cc1ccccc1)C3	.	.	.	24	49	64
COC(=O)c1ccc(N2NC(=O)/C(=C/c3cc(OC)c(OC)c(OC)c3)C2=O)cc1	.	.	.	.	/	/
CCCCCCn1cc(CN2CC(N(C)CCC)CS2(=O)=O)nn1 (centres undefined)	/	.	.	/	/	/
COc1ccc(CN(C)CC(=O)NC(C)c2ccccc2)c(OC)c1 (centres undefined)	.	.	.	99	.	.
CCN(CC)c1ccc(N=Cc2ccc(N(CC)CC)cc2O)cc1	.	.	.	63	120	121
O=C(COc1ccc(/C=N/NC(=O)c2ccncc2)cc1)Nc1ccc([N+](=O)[O-])cc1	.	.	.	.	/	/
COc1ccc(C2=C/C(=C\c3ccc(OC(C)=O)cc3)C(=O)O2)cc1	.	.	.	.	/	/
c1cc(Nc2cccc3nccnc23)c2nccnc2c1	.	.	.	25.3	24.8	35.1
CC[n+]1c(/C=C/N(C)c2ccccc2)oc2ccccc21	.	.	.	36.2	48.9	60.9
C[n+]1cc(C(=O)N2CCCCC2)ccc1/C=C/c1c[nH]c2ccccc12	.	.	.	132.2	108.7	108.6
CCN1C(=O)/C(=C/C2=Cc3ccccc3OC2C)SC1=S (centres undefined)	/	90.7	.	42.6	92.9	98.3
C=CCN1C(=O)C2(OCCO2)c2cc(C)ccc21	.	.	.	.	/	/
COc1ccc(C)c2sc(=NC(=O)c3cccc(N4C(=O)CCC4=O)c3)n(C)c12	.	.	.	38.0	.	.
CCC(C)N1CCNCC1 (centres undefined)	.	.	.	33.2	.	.
CCC1CCCCN1CCCNC(=O)CNC(=O)Cn1ccc2ccccc2c1=O (centres undefined)	.	.	.	37	.	.
O=C(CN1CCN(S(=O)(=O)c2ccc(Br)cc2)CC1)N/N=C/c1ccc(Br)s1	.	.	.	30	.	.
Cc1ccc(/C=C2/Sc3ccc(C(=O)N4CCN(c5ccccn5)CC4)cc3NC2=O)cc1	.	.	.	28	49	61
SMILES	Rtt109 Vps75	HNF4A DNA FP	CSN inh	TPT1 inh	TPT1 inh confirm	RNase T1 counter
CN(C)CCN1CCN(C2CN(Cc3ccccc3)S(=O)(=O)C2)CC1 (centres undefined)	/	.	.	/	/	/
CC(C)Oc1cccc(C2NC(=O)c3ccccc3O2)c1 (centres undefined)	.	.	.	.	/	/
COc1cc(/C=C/c2sc3ccccc3[n+]2CCCS(=O)(=O)[O-])ccc1O	.	86.7	.	85.5	96.7	100.9
Cc1ccc(NC(=O)CSc2nnnn2C2CCCC2)cc1S(=O)(=O)N1CCOCC1	.	.	.	/	/	/
COC(=O)c1ccc(-n2cc(-c3ccc(OC)cc3)[nH]c2=S)cc1	.	.	.	38	31	40
Cc1cc(/C=C2\SC(=S)N(Cc3ccco3)C2=O)c(C)n1-c1ccccc1	.	45.5	.	101.6	98.5	105.8
CC(C(=O)O)N1C(=O)/C(=C/C=C/c2ccco2)SC1=S (centres undefined)	.	.	.	60.7	34.1	44.8
COc1ccc(OC)c(/C=C2\Oc3cc(OCC(=O)N4CCC(C(=O)O)CC4)ccc3C2=O)c1	.	.	.	29.2	47.6	56.6
O=C(N/N=C/c1c(O)ccc2ccccc12)c1[nH]ncc1Br	.	.	.	31.8	63.9	63.1
Cn1cc(C2=C(c3ccc(Cl)cc3Cl)C(=O)NC2=O)c2ccccc21	.	.	.	81.2	92.3	94.7
C=CCN1C(=O)/C(=C/c2ccsc2)SC1=S	.	.	.	.	/	/
CC(=O)C1=NOC2C(=O)N(c3ccc(Cl)cc3)C(=O)C12 (centres undefined)	.	.	.	.	/	/
Cc1cccc(NC(=O)c2sc3nc4c(c(-c5cccs5)c3c2N)CN(C)CC4)c1	.	.	.	38	28	35
c1ccc(CN(Cc2ccccc2)c2c3c(nc4ncnn24)CCC3)cc1	.	.	.	.	/	/
CCN(CC)S(=O)(=O)c1ccc(N2CCCC2)c(NC(=O)CN2C(=O)NC3(CCCC3)C2=O)c1	.	.	.	.	/	/
CCN1CCN(C(=O)CCn2c(=O)c3cccn3c3cccnc32)CC1	.	.	.	.	/	/
O=C(O)Cn1cc(/C=c2/sc3nc4ccccc4n3c2=O)c2ccccc21	.	.	.	38.6	27.6	37.4
O=C(C1=NN(c2ccccc2)C2C(=O)N(c3cccc(Cl)c3)C(=O)C12)c1ccccc1 (centres undefined)	.	.	.	33.4	36.6	51.3
CCCCCCN1C=CC(=C/C=C(\C#N)C(=O)OCC)C=C1	.	.	.	175.9	193.3	172.8
CC(C)(C)N1C(=O)[C@H]2[C@@H](c3ccc(Br)cc3)N3C(=O)N(c4ccccc4)C(=O)[C@@]3(C)[C@H]2C1=O	.	.	.	.	/	/
CC(=O)Nc1ccc(S(=O)(=O)Nc2nc3ccccc3nc2Nc2ccc(N)cc2)cc1	.	.	.	77	62	69
O=C1c2ccccc2-c2cccc(NS(=O)(=O)c3ccc(C(F)(F)F)cc3)c21	.	.	.	42	47	55
O=C(N/N=C/c1cc(Cl)cc(Cl)c1O)c1ccncc1	.	.	.	40.0	37.5	49.4
Cc1noc(C)c1CSCC(=O)N(C)CC(=O)Nc1ccc(Cl)cc1	.	.	.	.	/	/

Screening results from PubChem.
